Test results reported in ChEMBL document CHEMBL5033998, “Discovery of DDO-2213 as a Potent and Orally Bioavailable Inhibitor of the WDR5-Mixed Lineage Leukemia 1 Protein-Protein Interaction for the Treatment of MLL Fusion Leukemia” (J Med Chem, 2021).

Tests used:
[1] = target: Histone-lysine N-methyltransferase 2A/WDR5 (Homo sapiens, UniProt P61964); test: Inhibition of MLL1-WDR5 (unknown origin) protein-protein interaction using Thr-FAM as probe by fluorescence polarization competition assay
Method in brief: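 Competitive FP with WDR5 and 10mer-Thr-FAM probe in 100 mM KH2PO4, 25 mM KCl, 0.01% Triton X-100, pH 6.5; read at λex 485 ± 25 nm, λem 535 ± 25 nm. IC50 from three independent replicates ± SD.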

[2] = target: Histone-lysine N-methyltransferase 2A/WDR5 (Homo sapiens) (UniProt P61964+Q03164); test: Inhibition of MLL1-WDR5 (unknown origin) protein-protein interaction at 100 uM by competitive fluorescence polarization assay
MV4-11 = test: Antiproliferative activity against human MV4-11 cells assessed as cell viability incubated for 72 hrs by CCK8 assay; type: functional, cell-based; settings: MV4-11, 72 h
Method in brief: (§1)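 Cells seeded at 3000–6000 per well, exposed to inhibitor at several concentrations for 72 h; viability read with CCK8 kit. MV4-11 and K562 grown in modified IMDM + 10% FBS, pen/strep; MOLM-13 in RPMI-1640 + 10% FBS; HUVEC in modified DMEM + 10% FBS; 37 °C, 5% CO2. IC50 as mean ± SD of three independent experiments.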

K562 = test: Antiproliferative activity against human K562 cells assessed as cell viability incubated for 72 hrs by CCK8 assay; type: functional, cell-based; settings: K562, 72 h; method in brief: as §1
[3] = Permeability of compound at pH 7.4 incubated for 4 hrs by PAMPA assay; type: ADME; settings: read-out: permeability
Method in brief: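 Double-sink PAMPA: compound diluted in pH 7.4 donor buffer, permeation through artificial membrane to acceptor over 4 h at 25 °C; donor and acceptor read by UV; mean ± SD of three independent experiments.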

MOLM-13 = test: Antiproliferative activity against human MOLM-13 cells assessed as cell viability incubated for 72 hrs by CCK8 assay; type: functional, cell-based; settings: MOLM-13, 72 h; method in brief: as §1
HUVEC = test: Antiproliferative activity against human HUVEC cells assessed as cell viability incubated for 72 hrs by CCK8 assay; type: cell-based; method in brief: as §1

Nc1c(Cl)ncnc1Nc1cc([N+](=O)[O-])ccc1N1CCN(c2ccccc2)CC1
IC50 [1]: > 50 µM

CN1CCN(c2ccc(-c3ccc(C(=O)NCCCN4CCOCC4)cc3)cc2Nc2ncnc(Cl)c2N)CC1
IC50 [1]: 0.16 µM

CCN1CCN(c2ccc([N+](=O)[O-])cc2Nc2ncnc(Cl)c2N)CC1
IC50 [1]: 38.1 µM

Cc1nc(Cl)c(N)c(Nc2cc([N+](=O)[O-])ccc2N2CCN(C)CC2)n1
IC50 [1]: 12.1 µM

Nc1c(Cl)ncnc1Nc1cc([N+](=O)[O-])ccc1N1CCOCC1
IC50 [1]: > 50 µM

Nc1c(Cl)ncnc1Nc1cc([N+](=O)[O-])ccc1N1CCN(C2CC2)CC1
IC50 [1]: > 50 µM

CN1CCN(c2ccc([N+](=O)[O-])cc2Nc2cc(N3CCCC3)ncn2)CC1
IC50 [1]: > 50 µM

CN1CCN(c2ccc([N+](=O)[O-])cc2Nc2ncccn2)CC1
IC50 [1]: > 50 µM

CN1CCC(NC(=O)c2ccc(-c3ccc(N4CCN(C)CC4)c(Nc4ncnc(Cl)c4N)c3)cc2)CC1
IC50 [1]: 0.23 µM

CN1CCN(c2ccc(-c3ccc(C(=O)NCCN4CCOCC4)cc3)cc2Nc2ncnc(Cl)c2N)CC1
IC50 [1]: 0.18 µM

CN1CCC(C(=O)Nc2ccc(-c3ccc(N4CCN(C)CC4)c(Nc4ncnc(Cl)c4N)c3F)cc2)CC1
IC50 [1]: 105 µM

CN1CCN(c2ccc([N+](=O)[O-])cc2Nc2ncncc2N)CC1
IC50 [1]: > 50 µM

Nc1c(Cl)ncnc1Nc1cc([N+](=O)[O-])ccc1N1CCN(CCO)CC1
IC50 [1]: > 50 µM

CN1CCN(c2ccc(-c3ccc(C(=O)N4CCOCC4)cc3)cc2Nc2ncnc(Cl)c2N)CC1
IC50 [1]: 0.19 µM

Nc1c(Cl)ncnc1Nc1cc([N+](=O)[O-])ccc1N1CCNCC1
IC50 [1]: 45.1 µM

CN1CCN(c2ccc([N+](=O)[O-])cc2Nc2ncnc3ccccc23)CC1
inhibition [2]: 35.8%

CN1CCN(c2ccc([N+](=O)[O-])cc2Nc2nccc(N)n2)CC1
IC50 [1]: > 50 µM

CN1CCN(c2cc(F)c(-c3ccc(C(=O)N4CCC(O)CC4)cc3)cc2Nc2ncnc(Cl)c2N)CC1
IC50 [1]: 33 µM

Cc1cc(N2CCN(C)CC2)c(Nc2ncnc(Cl)c2N)cc1-c1ccc(C(=O)NCCCN2CCOCC2)cc1
IC50 [1]: 465 µM

CN1CCN(c2ccc(-c3ccc(C(=O)N(C)C)cc3)c(F)c2Nc2ncnc(Cl)c2N)CC1
IC50 [1]: 240 µM

CN1CCN(c2ccc(-c3ccc(NC(=O)C4CCOCC4)cc3)c(F)c2Nc2ncnc(Cl)c2N)CC1
IC50 [1]: 176 µM

Cc1c(Cl)ncnc1Nc1cc([N+](=O)[O-])ccc1N1CCN(C)CC1
IC50 [1]: > 50 µM

Cc1c(-c2ccc(C(=O)N(C)C)cc2)ccc(N2CCN(C)CC2)c1Nc1ncnc(Cl)c1N
IC50 [1]: 0.67 µM

CN1CCN(c2ccc(-c3ccc(C(=O)NC4CCOCC4)cc3)cc2Nc2ncnc(Cl)c2N)CC1
IC50 [1]: 0.42 µM

CN1CCN(c2ccc(-c3ccc(C(=O)N4CCOCC4)cc3)c(F)c2Nc2ncnc(Cl)c2N)CC1
IC50 [1]: 117 µM

CN1CCN(c2ccc([N+](=O)[O-])cc2Nc2cc(N(C)C)ncn2)CC1
IC50 [1]: > 50 µM

CN1CCN(c2ccc([N+](=O)[O-])cc2Nc2cc(Cl)nc(N)n2)CC1
IC50 [1]: 20.4 µM

CN1CCN(c2ccc([N+](=O)[O-])cc2Nc2cc(N3CCC3)ncn2)CC1
IC50 [1]: > 50 µM

CN1CCN(c2ccc(-c3ccc(NC(=O)CC4CCOCC4)cc3)c(F)c2Nc2ncnc(Cl)c2N)CC1
IC50 [1]: 85 µM

CN1CCN(c2ccc(-c3ccc(C(=O)N4CCC(C)(O)CC4)cc3)cc2Nc2ncnc(Cl)c2N)CC1
IC50 [1]: 0.16 µM

CN1CCN(c2ccc(-c3ccc(C(=O)NCCN4CCOCC4)cc3)c(F)c2Nc2ncnc(Cl)c2N)CC1
IC50 [1]: 102 µM

CN1CCN(c2ccc([N+](=O)[O-])cc2Nc2ncnc(Cl)c2[N+](=O)[O-])CC1
IC50 [1]: > 50 µM

CN1CCN(C(=O)c2ccc(-c3ccc(N4CCN(C)CC4)c(Nc4ncnc(Cl)c4N)c3)cc2)CC1
IC50 [1]: 0.22 µM

CN1CCN(c2cc(F)c(-c3ccc(C(=O)NCC4CCOCC4)cc3)cc2Nc2ncnc(Cl)c2N)CC1
IC50 (MV4-11): 15.7 µM
IC50 [1]: 36 µM
IC50 (K562): 81.7 µM
Papp at 4 h [3]: 16.9 ×10⁻⁶ cm/s
IC50 (MOLM-13): 12.3 µM
IC50 (HUVEC): > 100 µM

CN1CCN(c2ccc([N+](=O)[O-])cc2Nc2ncccc2N)CC1
IC50 [1]: > 50 µM

CN1CCN(c2ccc(-c3ccc(C(=O)NCCCN4CCOCC4)cc3)c(F)c2Nc2ncnc(Cl)c2N)CC1
IC50 [1]: 69 µM

Cc1nc(Cl)cc(Nc2cc([N+](=O)[O-])ccc2N2CCN(C)CC2)n1
IC50 [1]: > 50 µM

CN1CCN(c2cc(F)c(-c3ccc(C(=O)NCCCN4CCOCC4)cc3)cc2Nc2ncnc(Cl)c2N)CC1
IC50 (MV4-11): 25.6 µM
IC50 [1]: 0.021 µM
IC50 (K562): 70.1 µM
Papp at 4 h [3]: 9.14 ×10⁻⁶ cm/s
IC50 (MOLM-13): 17.3 µM
IC50 (HUVEC): > 100 µM

CN1CCN(c2cc(F)c(-c3ccc(C(=O)NCCN4CCOCC4)cc3)cc2Nc2ncnc(Cl)c2N)CC1
IC50 (MV4-11): 27.7 µM
IC50 [1]: 74 µM
IC50 (K562): > 100 µM
Papp at 4 h [3]: 10.5 ×10⁻⁶ cm/s
IC50 (MOLM-13): 23.1 µM
IC50 (HUVEC): > 100 µM

CCN1CCN(C(=O)c2ccc(-c3ccc(N4CCN(C)CC4)c(Nc4ncnc(Cl)c4N)c3F)cc2)CC1
IC50 [1]: 112 µM

CN1CCN(c2cc(F)c(-c3ccc(C(=O)N4CCOCC4)cc3)cc2Nc2ncnc(Cl)c2N)CC1
IC50 (MV4-11): 19.6 µM
IC50 [1]: 36 µM
IC50 (K562): 88.7 µM
Papp at 4 h [3]: 13.7 ×10⁻⁶ cm/s
IC50 (MOLM-13): 16.5 µM
IC50 (HUVEC): > 100 µM

CN1CCN(c2ccc(-c3ccc(C(=O)N4CCC(O)CC4)cc3)cc2Nc2ncnc(Cl)c2N)CC1
IC50 [1]: 0.11 µM
